Data set [1] has as its system Plasmodium falciparum. Description: Antiprotozoal activity against chloroquine-resistant Plasmodium falciparum C2B assessed as growth inhibition after 72 hrs by SYBR Green dye-based fluorescence assay. Format: functional, organism-based.
Data set [2] deals with Plasmodium falciparum. Description: Antiprotozoal activity against chloroquine-resistant Plasmodium falciparum W2 assessed as growth inhibition after 72 hrs by SYBR Green dye-based fluorescence assay. The note with it: W2, 72 h. The class given is functional, organism-based. The method, boiled down:
(§1)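 Laboratory strains (D6, TM91C235, W2) in long-term culture, late-ring/early-trophozoite stage, seeded into pre-dosed 384-well plates at 0.3% parasitemia and 2% hematocrit. Twelve two-fold dilutions from DMSO, final 0.5–10000 ng/ml, in duplicate or quadruplicate. Incubated 72 h at 37°C under 5% CO2/5% O2/90% N2. Lysis buffer with SYBR Green I (final 10x) added, then 24 h dark at room temperature. Fluorescence read; IC50/IC90 from sigmoidal variable-slope fit. Chloroquine 2000 ng/ml batch control.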

The subject of data set [3] is Plasmodium falciparum. Description: Antiprotozoal activity against chloroquine/mefloquine/pyrimethamine-resistant Plasmodium falciparum C235 assessed as growth inhibition after 72 hrs by SYBR Green dye-based fluorescence assay. Format: functional, organism-based. Conditions: C235, 72 h. In short, it runs like this: as §1
The nature of data set [4]: Cytotoxicity against human HepG2 cells after 48 hrs by MTT assay. Format: cell-based. Conditions: read-out: TC50. The method, boiled down: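 HepG2 cells in supplemented MEM, 9570 cells/well, plated overnight at 37°C. Twelve 1.6-fold dilutions in duplicate, 57–10,000 ng/ml, 48 h. MTT added for 1 h at room temperature in the dark; formazan dissolved in acidified isopropanol; absorbance read. IC50 by sigmoidal variable-slope nonlinear regression; mefloquine served as plate control.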
(Tetrazolium dyes change colour on reduction, which living cells bring about.)

For data set [5], the system named is Plasmodium falciparum. Description: Antiprotozoal activity against Plasmodium falciparum D6 assessed as growth inhibition after 72 hrs by SYBR Green dye-based fluorescence assay. The class given is functional, organism-based. The note with it: D6, 72 h. The method, boiled down:
as §1

Data set [6] concerns Leishmania major. The data set can be described thus: Antiprotozoal activity against intracellular amastigote stage of Leishmania major infected in mouse […] cells assessed as growth inhibition after 96 hrs by luciferase reporter gene assay. The class given is functional, organism-based. The method, boiled down: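 RAW 264.7 macrophages (10,000/well, DMEM/10% HIFBS, 24 h at 37°C) infected overnight with luciferase-expressing L. major promastigotes (100,000/well), then washed three times. Twelve two-fold dilutions in duplicate, final 0.5–10,000 ng/ml, 96 h at 37°C, 5% CO2. Luciferin added for 30 min; luminescence read. IC50 by sigmoidal variable-slope nonlinear regression.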
(In a reporter assay the amount or activity of a reporter protein is the signal.)

Data set [7] relates to Leishmania major. Description: Antiprotozoal activity against promastigote stage of Leishmania major assessed as growth inhibition after 44 hrs by AlamarBlue staining-based fluorescence assay. Format: functional, organism-based. In general terms: The colour change of resazurin is a common sign of viable cells or microbes.
For data set [8], the system named is Trypanosoma brucei. The data set can be described thus: Antiprotozoal activity against Trypanosoma brucei 427 assessed as growth inhibition after 48 hrs by PrestoBlue-based fluorescence assay. Format: functional, organism-based. Conditions: Trypanosoma brucei, 427, 48 h. The method, boiled down:
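T. brucei brucei strain 427 at 5 × 10^3 cells/well in HMI-9 with compound; 37°C, 5% CO2, 48 h. PrestoBlue added for a further 4 h; fluorescence read at ex 530 / em 590 nm.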

Data set [9] in a line: Selectivity ratio of TC50 for human HepG2 cells to EC50 for Plasmodium falciparum D6. The class given is ADME, cell-based.

The source of these data is ChEMBL document CHEMBL3132763, “Repurposing human Aurora kinase inhibitors as leads for anti-protozoan drug discovery” (Medchemcomm, 2014).

Molecules are shown by their SMILES.

Broadly, the EC50 is the concentration that produces a half-maximal response.

As to `CC(=O)N1C(=O)/C(=C(\Nc2ccc(CN3CCCCC3)cc2)c2ccccc2)c2cc([N+](=O)[O-])ccc21`, the EC50 in data set [1] worked out at 0.249 µM; in data set [2], 0.307 µM; in data set [3], 0.271 µM; in data set [5], 0.275 µM; in data set [6], 2.04 µM; in [7], 1.08 µM. In addition, the EC50 in [8] worked out at 0.13 µM. Also, the CC50 at 48 h in [4] is above 6 µM.
As for `CC(=O)N1C(=O)/C(=C(\Nc2ccc(CN3CCCCC3)cc2)c2ccccc2)c2cc(N)ccc21`, the EC50 in data set [1] is 0.21 µM; in data set [2], 0.241 µM; in [3] it was 0.243 µM; in [5], 0.218 µM; in data set [6], above 4 µM; in [7], above 4 µM. Besides, in [8], the EC50 stood at 3.25 µM. In data set [4], the CC50 at 48 h came out at 1.81 µM.
In the case of `Nc1ccc2c(c1)/C(=C(/Nc1ccc(CN3CCCCC3)cc1)c1ccccc1)C(=O)N2`, the EC50 in [1] is 0.175 µM; in data set [2] it was 0.228 µM; in data set [3], 0.176 µM; in data set [5] it was 0.199 µM; in [6], above 4 µM; in data set [7], 0.79 µM. In data set [8], the EC50 came out at 1.16 µM. Besides, the CC50 at 48 h in [4] was above 6 µM.
For `CS(=O)(=O)Nc1ccc2c(c1)/C(=C(/Nc1ccc(CN3CCCCC3)cc1)c1ccccc1)C(=O)N2`, the EC50 was 0.086 µM in data set [2]; 0.058 µM in data set [3]; 0.052 µM in [5]; above 4 µM in data set [6]; 0.39 µM in data set [7]; 0.02 µM in data set [8]. Further, the CC50 at 48 h in data set [4] was determined as 0.2 µM.
As for `O=C1Nc2ccc(NS(=O)(=O)c3ccccc3)cc2/C1=C(/Nc1ccc(CN2CCCCC2)cc1)c1ccccc1`, the EC50 in data set [1] is 0.082 µM; in [2], 0.144 µM; in data set [3], 0.12 µM; in data set [5] it was 0.107 µM; in data set [6], 1.91 µM; in data set [7] it was 0.85 µM. In addition, in data set [8], the EC50 is 0.01 µM. The CC50 at 48 h in [4] was determined as 3.29 µM.
As to `CC(=O)Nc1ccc2c(c1)/C(=C(/Nc1ccc(CN3CCCCC3)cc1)c1ccccc1)C(=O)N2`, the EC50 in [1] was 0.056 µM; in data set [2] it was 0.088 µM; in [3] it was 0.074 µM; in data set [5], 0.068 µM; in data set [6], above 4 µM; in data set [7] it was 1.52 µM. The EC50 in data set [8] turned out to be 0.15 µM. The CC50 at 48 h in data set [4] was above 6 µM.
As for `CCS(=O)(=O)Nc1ccc2c(c1)/C(=C/Nc1ccc(CN3CCCCC3)cc1)C(=O)N2`, the EC50 in data set [1] was 0.173 µM; in data set [2], 0.273 µM; in data set [3] it was 0.242 µM; in data set [5] it was 0.241 µM; in [6], above 4 µM; in data set [7], 2.77 µM. In data set [8], the EC50 was 1.32 µM. Moreover, the CC50 at 48 h in [4] amounted to 5 µM.
For the compound `CCS(=O)(=O)Nc1ccc2c(c1)/C(=C(\C)Nc1ccc(CN3CCCCC3)cc1)C(=O)N2`, the EC50 in data set [1] is 1.06 µM; in data set [2] it was 1.26 µM; in [3] it was 1.19 µM; in data set [5] it was 1.36 µM; in [6], above 4 µM; in data set [7], above 4 µM. The EC50 in data set [8] turned out to be 3.36 µM. Also, the CC50 at 48 h in [4] was above 6 µM.
For `CC/C(Nc1ccc(CN2CCCCC2)cc1)=C1/C(=O)Nc2ccc(NS(=O)(=O)CC)cc21`, the EC50 in data set [1] is 0.143 µM; in data set [2], 0.347 µM; in data set [3], 0.255 µM; in data set [5], 0.233 µM; in data set [6] it was above 4 µM; in [7], 2.8 µM. The EC50 in data set [8] worked out at 1.79 µM. The CC50 at 48 h in [4] is above 6 µM.
With `CCCC/C(Nc1ccc(CN2CCCCC2)cc1)=C1/C(=O)Nc2ccc(NS(=O)(=O)CC)cc21`, the EC50 in data set [1] is 0.148 µM; in data set [2], 0.217 µM; in data set [3], 0.17 µM; in data set [5] it was 0.167 µM; in data set [6], above 4 µM; in data set [7], 2.6 µM. Besides, the EC50 in data set [8] amounted to 1.67 µM. Further, the CC50 at 48 h in [4] was above 6 µM.
For `CCS(=O)(=O)Nc1ccc2c(c1)/C(=C(/NC1CCN(C)CC1)c1ccccc1)C(=O)N2`, the EC50 in data set [1] is above 15 µM; in [2], above 15 µM; in data set [3] it was above 15 µM; in data set [5], above 15 µM; in [6], above 4 µM; in data set [7], above 4 µM. For the same compound, the EC50 in data set [8] was above 50 µM. Besides, the CC50 at 48 h in data set [4] was above 10 µM.
As to `CCS(=O)(=O)Nc1ccc2c(c1)/C(=C(/Nc1ccccc1)c1ccccc1)C(=O)N2`, the EC50 was 0.117 µM in data set [1]; 0.143 µM in data set [2]; 0.118 µM in data set [3]; 0.109 µM in data set [5]; above 4 µM in data set [6]; above 4 µM in data set [7]. In addition, in data set [8], the EC50 was found to be 1.44 µM. In addition, in data set [9], the selectivity ratio was determined as 50. Also, in data set [4], the CC50 at 48 h came out at 4.7 µM.
Regarding `CCS(=O)(=O)Nc1ccc2c(c1)/C(=C(/Nc1ccc(C)cc1)c1ccccc1)C(=O)N2`, the EC50 in [1] was 1.57 µM; in data set [2], 2.49 µM; in data set [3], 1.64 µM; in data set [5] it was 1.61 µM; in data set [6] it was above 4 µM; in data set [7], 2.6 µM. For the same compound, the EC50 in data set [8] was 0.37 µM. For the same compound, in data set [4], the CC50 at 48 h came to 3.1 µM.
`CCS(=O)(=O)Nc1ccc2c(c1)/C(=C(/Nc1ccc(CN3CCOCC3)cc1)c1ccccc1)C(=O)N2`: the EC50 was determined as 0.077 µM in [2]; 0.031 µM in data set [3]; 0.054 µM in data set [5]; 1.68 µM in data set [6]; 0.94 µM in data set [7]; 0.1 µM in data set [8]. In data set [4], the CC50 at 48 h is 1.31 µM.
On to `CCS(=O)(=O)Nc1ccc2c(c1)/C(=C(/Nc1ccc(N3CCCCC3)cc1)c1ccccc1)C(=O)N2`, for which the EC50 was 0.735 µM in data set [1]; 0.832 µM in data set [2]; 0.647 µM in data set [3]; 0.595 µM in [5]; above 4 µM in data set [6]; 0.62 µM in data set [7]. Also, the EC50 in [8] is 1.53 µM. For the same compound, the CC50 at 48 h in data set [4] was above 6 µM.
Consider `O=C1Nc2ccccc2/C1=C(/Nc1ccc(CN2CCCCC2)cc1)c1ccccc1`, for which the EC50 in data set [1] was 0.16 µM; in [2] it was 0.273 µM; in [3] it was 0.227 µM; in data set [5] it was 0.23 µM; in [6], above 4 µM; in data set [7] it was 0.77 µM. In addition, the EC50 in data set [8] was 0.07 µM. For the same compound, in data set [4], the CC50 at 48 h is above 6 µM.
As for `CO[C@@H](C(=O)N1Cc2n[nH]c(NC(=O)c3ccc(N4CCN(C)CC4)cc3)c2C1)c1ccccc1` [DANUSERTIB], in data set [4], the CC50 at 48 h worked out at 4 µM. Further, the EC50 in data set [5] is 0.857 µM; in data set [7], above 21 µM.
Consider `CCS(=O)(=O)Nc1ccc2c(c1)/C(=C(/Nc1ccc(CN3CCCCC3)cc1)c1ccccc1)C(=O)N2` [HESPERADIN], for which the EC50 is 0.014 µM in data set [1]; 0.021 µM in [2]; 0.01 µM in data set [3]; 0.01 µM in data set [5]; 2.37 µM in [6]; 0.12 µM in data set [7]. For the same compound, the EC50 in [8] is 0.06 µM. In data set [4], the CC50 at 48 h is below 0.2 µM.
For the compound `Cc1cc(Nc2cc(N3CCN(C)CC3)nc(Sc3ccc(NC(=O)C4CC4)cc3)n2)n[nH]1` [TOZASERTIB], the CC50 at 48 h in [4] came out at 3.3 µM. The EC50 in [5] is 0.838 µM; in data set [7], above 21 µM; in [8] it was 10 µM.
